This note sets out measurements from ChEMBL document CHEMBL4196022, “Alkynyl-containing phenylthiazoles: Systemically active antibacterial agents effective against methicillin-resistant Staphylococcus aureus (MRSA)” (Eur J Med Chem, 2018).

The structures appear in SMILES notation. In brackets after ≈: the same amount, converted by molar mass.

In series [1] the test system is Staphylococcus aureus. In words: Bactericidal activity against methicillin-resistant Staphylococcus aureus NRS107 up to 18 hrs by broth microdilution assay. The series is classed as functional. As to conditions: NRS107, 18 h, read-out: MBC99.9.
Series [2] concerns Staphylococcus aureus. In words: Bactericidal activity against methicillin resistant Staphylococcus aureus NRS123 (USA400) up to 18 hrs by broth microdilution assay. It counts as functional. The conditions noted are these: read-out: MBC99.9. (Dilution methods test growth across graded concentrations, often in twofold steps.)
The subject of series [3] is Staphylococcus aureus. Briefly: Bactericidal activity against methicillin resistant vancomycin-resistant Staphylococcus aureus VRS11a up to 18 hrs by broth microdilution assay. The series is classed as functional. The conditions noted are these: read-out: MBC99.9.
The nature of series [4]: Induction of proton motive force collapse in Escherichia coli inverted membrane vesicle in presence of ATP-driven PMF generation system by ACMA-based fluorescence assay. The series is classed as functional, cell membranes. The method, boiled down: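 E. coli inverted membrane vesicles had proton motive force generated either by ATP or by succinate/O2. PMF collapse was followed as a dose response to give EC50, with CCCP as the reference uncoupler.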

The nature of series [5]: Half life in human liver microsomes at 0.1 uM preincubated for 5 mins followed by NDAPH addition measured up to 60 mins by HPLC-MS/MS analysis. The conditions noted are these: 1 h.
Series [6] concerns Staphylococcus aureus. In words: Antibacterial activity against methicillin-resistant Staphylococcus aureus USA300 in Balb/c mouse skin infection model assessed as reduction in bacterial burden in wounded skin area at 2% administered topically twice daily for 5 consecutive days measured 12 hrs post last dose relative to control. It counts as functional. Details: scale not given: the % may be the effect or the level left. The method, boiled down:
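Female Balb/c mice, 8 weeks old, n=5 per group. Intradermal injection of 40 μL of 1.32×10^9 CFU/mL USA300; a wound formed by ~66 h. Treated topically with a 2% suspension in petroleum jelly twice daily for 5 days; the vehicle group served as control. Wounds excised 12 h after the last dose, homogenized in PBS and plated on mannitol salt agar; sites also observed for redness and swelling.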

For the compound `C/C(=N\NC(=N)N)c1sc(-c2ccc(C#CC3CC3)cc2)nc1C`, the MBC in the series with Staphylococcus aureus [1], with Staphylococcus aureus [2] and in the series with Staphylococcus aureus [3] was 2 µg/mL (≈ 5.93 µM) in each case. Besides, in series [4], the EC50 was determined as 24 µM. In series [5], the t1/2 amounted to 4.87 h. Also, the Activity with Staphylococcus aureus [6] is on record as 73%.

By EC50 is commonly meant the concentration at which the effect is half-maximal.
